Among the data in ChEMBL document CHEMBL1154102, “Nucleoside-amino acid conjugates: An alternative route to the design of ribonuclease A inhibitors” (Bioorg Med Chem, 2009) are Activity and Ki values, retold here.

Each structure is given as a SMILES string. Active and inactive are the calls of the source. The rule behind the calls is not given here.

In experiment [1] the target is T1, Ribonuclease pancreatic (Bos taurus) (UniProt P61823).
T1 sequence (whole entry): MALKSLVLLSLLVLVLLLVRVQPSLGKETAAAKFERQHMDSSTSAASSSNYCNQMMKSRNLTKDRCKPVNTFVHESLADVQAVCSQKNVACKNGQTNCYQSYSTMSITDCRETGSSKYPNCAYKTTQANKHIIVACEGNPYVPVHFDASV
The experiment in a line: Inhibition of bovine pancreatic RNase A assessed as tRNA degradation at 0.92 mM after 6 hrs using ethidium bromide staining by agarose gel-based assay. An outline of the steps:
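RNase A (0.66 µM stock) preincubated with varying volumes of compound (0.92 mM stock) 6 h at 37 °C. Aliquots mixed with tRNA (5.0 mg/ml) and glycerol/bromophenol blue sample buffer, 30 min further incubation, then run on 1.1% agarose in TAE pH 8.0. Undegraded tRNA seen by ethidium bromide staining under UV.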

For experiment [2], the target named is T1, Ribonuclease pancreatic (Bos taurus). The experiment is described as follows: Inhibition of bovine pancreatic RNase A assessed as tRNA degradation at 0.50 mM after 2 hrs by precipitation assay. An outline of the steps: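 Bond precipitation method. RNase A with conjugate (1 mM stock) preincubated 2 h at 37 °C; aliquot added to tRNA (5 mg/ml) in Tris-HCl pH 7.5 with 5 mM EDTA and 0.5 mg/ml HSA, 30 min at 25 °C. Quenched with ice-cold 1.14 N perchloric acid/6 mM uranyl acetate, 30 min on ice, centrifuged; supernatant diluted, A260 compared to control.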

The target is the same in experiment [3]. The experiment in a line: Inhibition of bovine pancreatic RNase A at 5 uM by fluorescence assay. An outline of the steps: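 Fluorimetric titration, 1 cm cuvette, excitation 295 nm: 5 µM ligand in 20 mM phosphate pH 7.0 with 50 mM NaCl, RNase A added stepwise to a final 17.5 µM; change in emission intensity followed.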
Experiment [4] deals with T2, Ribonuclease pancreatic (Bos taurus, UniProt P61823).
T2 sequence (P61823 whole entry): T1 sequence (whole entry)
The experiment in a line: Inhibition of bovine pancreatic RNase A by spectrophotometric assay.

Experiment [5] concerns the target T1, Ribonuclease pancreatic (Bos taurus). The experiment is described as follows: Inhibition of bovine pancreatic RNase A assessed as change in pKa of His-105 by NMR spectroscopy. An outline of the steps:
(§1)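 RNase A H/D exchanged in D2O (50 °C, 20 min, lyophilized, three cycles), redissolved in D2O with 0.17 M NaCl and 0.5 mM DSS; ligand:enzyme molar ratio 5:1; pH* 3–8 set with DCl/NaOD, uncorrected. 1H NMR at 400 MHz, 22.5 °C, 100 scans, 2 s acquisition; His C-2 shifts vs DSS fitted to titration equations for pKa; pK2 used.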

For experiment [6] the target is unchanged. The experiment in a line: Inhibition of bovine pancreatic RNase A assessed as change in pKa of His-12 by NMR spectroscopy. In a few lines: as §1
The target is the same in experiment [7]. The experiment is described as follows: Inhibition of bovine pancreatic RNase A assessed as change in pKa of His-119 by NMR spectroscopy. In a few lines:
as §1

Turning to `Cc1cn([C@H]2C[C@H](NC(=O)C(N)Cc3c[nH]c4ccccc34)[C@@H](CO)O2)c(=O)[nH]c1=O` (stereo not given in full), the outcome in experiment [1], in experiment [2] and in experiment [3] was Active.
As a reminder, the Ki is a dissociation constant, usually derived from enzyme kinetics or from competition with a known ligand. Read a high Ki as weaker binding. For the compound `Cc1cn([C@H]2C[C@H](NC(=O)C(N)Cc3ccc(O)cc3)[C@@H](CO)O2)c(=O)[nH]c1=O` (stereo not given in full), the result in experiment [1] and in experiment [2] was Active. In experiment [4], this compound came in with a Ki of 451 µM.
With `Cc1cn([C@H]2C[C@H](NC(=O)C(N)CC(C)C)[C@@H](CO)O2)c(=O)[nH]c1=O` (stereo not given in full), the result in experiment [5], in experiment [6] and in experiment [7] was inactive.
In experiment [4], `Nc1ccn([C@@H]2O[C@H](CO)[C@@H](O)[C@H]2OP(=O)(O)O)c(=O)n1` had a Ki of 7 µM.
